Experimental data taken from PubChem BioAssay AID504653 (Molecular Libraries Program, Specialized Chemistry Center, …, 2011).
Activity calls are given as the source filed them.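 How the source made its calls: active means caspase 3/7 peak fold activation above 5 at a dose under 20 µM within 7 h; inactive means the rest.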

Test system: SW403 caspase-3/7 Glo luminescence, 7 h
Assay: apoptosis induction by VCP inhibitors – cell-based, mechanism study for p97 inhibitor project (AID 504653)
Details: hits give high values
Summary of the method: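 Test system: SW403 cells. Incubation: 7 h compound exposure, then 1 h reagent incubation at room temperature. Detection: Caspase-3/7 Glo reagent, luminescence. Benchmarks: 1 % DMSO reference.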

Row | SMILES | maximal fold activation
1 | OCCOc1cccc2c(NCc3ccccc3)nc(N3CCOc4ccccc43)nc12 | 1.3 (inactive)
2 | Fc1cccc(CNc2nc(NCc3ccccc3)c3ccccc3n2)c1 | 5.9 (inactive)
3 | COc1cccc2c(NCc3ccccc3)nc(N3CCOc4ccccc43)nc12 | 1.6 (inactive)
4 | COc1cccc2c(NCc3ccccc3)nc(-n3c(N)nc4cc(Cl)c(Cl)cc43)nc12 | 1.6 (inactive)
5 | Clc1cccc(Nc2nc(NCc3ccccc3)c3ccccc3n2)c1 | 7.3 (inactive)
6 | COc1cccc(CNc2nc(NCc3ccccc3)c3ccccc3n2)c1 | 3.3 (inactive)
7 | Brc1cccc(CNc2nc(NCc3ccccc3)c3ccccc3n2)c1 | 18
8 | FC(F)(F)c1ccc(CNc2nc(NCc3ccccc3)c3ccccc3n2)cc1 | 26
9 | COc1cccc2c(NCc3ccccc3)nc(NCc3ccccc3)nc12 | 12 (inactive)
10 | Cc1ccc(CNc2nc(NCc3ccccc3)c3ccccc3n2)cc1 | 13 (inactive)
11 | c1ccc(CNc2nc(N3CCOc4ccccc43)nc3ccccc23)cc1 | 1.6 (inactive)
12 | Fc1cccc(Nc2nc(NCc3ccccc3)c3ccccc3n2)c1 | 15 (inactive)
13 | c1ccc(CNc2nc(N3CCOc4ccccc43)nc3ccsc23)cc1 | 1.4 (inactive)
14 | CCN(CC)CCOc1cccc2c(NCc3ccccc3)nc(N3CCOc4ccccc43)nc12 | 8 (inactive)
15 | COc1cccc2c(NCc3ccccc3)nc(Nc3nc4ccccc4n3C)nc12 | 16
16 | COc1cccc2c(NCc3ccccc3)nc(-n3c(N)nc4ccccc43)nc12 | 29
17 | COc1cccc2c(NCc3ccccc3)nc(NCc3cccs3)nc12 | 24
